From ChEMBL document CHEMBL4819011, “Structure-based discovery of 1H-indole-2-carboxamide derivatives as potent ASK1 inhibitors for potential treatment of ulcerative colitis” (Eur J Med Chem, 2021) come the findings set out here.

Each structure is given as a SMILES string. The source made the active and inactive calls. The calls are words filed in the database; no cut-off is given here.

A short description of data set [1]: Volume of distribution at steady state in Sprague-Dawley rat at 1 mg/kg, iv measured for 24 hrs by LC-MS/MS analysis. Format: ADME, organism-based. The settings on record: in vivo, read-out: Vdss. An outline of the steps:
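Male SD rats, fasted 24 h, n = 3. Single iv dose of 1 mg/kg given as a solution in 10% DMAC + 10% (30% Solutol HS 15 in water) + 80% saline. Venous blood (about 150 µL) collected into heparin tubes at 0.083, 0.25, 0.5, 1, 2, 4, 8 and 24 h. Plasma protein-precipitated with ACN containing dexamethasone IS, analysed by LC-MS/MS. Parameters calculated in DAS 2.1.1; mean ± SD.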

The subject of data set [2] is Mus musculus. The data set is described as follows: Anti-ulcerative colitis activity against DSS-induced ulcerative colitis ICR mouse model assessed as colon shortening at 25 mg/kg, po qd measured after 7 days (reference value: 26.7%). Type of data set: functional. As to conditions: time 7 day. In a few lines: (§1)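 Male ICR mice (18–22 g, 6–8 weeks) given 3% DSS (w/v) in drinking water for 7 days, water changed every two days. Dosed 25 mg/kg po once daily in CMC-Na aqueous vehicle during DSS exposure; vehicle-treated water and DSS groups served as controls, n = 6 per group. Body weight, stool consistency and rectal bleeding recorded daily. DAI is the mean of the weight-loss (0–4), stool (0–2) and blood (0–2) scores. Colon length measured at sacrifice. Mean ± SEM.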

Data set [3] concerns Mus musculus. The data set is described as follows: Anti-ulcerative colitis activity against DSS-induced ulcerative colitis ICR mouse model assessed as decrease of colonic tissue damage at 25 mg/kg, po qd measured after 7 days by H and E staining method. Format: functional, organism-based. As to conditions: time 7.0 day. In a few lines: (§2)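 ICR mice given 3% DSS in drinking water for 7 days with 25 mg/kg po qd in CMC-Na vehicle. At sacrifice, colons fixed in 4% formaldehyde, paraffin-embedded, sectioned at 4 µm and stained with hematoxylin and eosin. Histopathology examined by light microscopy.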

Data set [4] relates to Mus musculus. As to the kind of experiment: Anti-ulcerative colitis activity against DSS-induced ulcerative colitis ICR mouse model assessed as decrease of infiltration of inflammatory cells in colon at 25 mg/kg, po qd measured after 7 days by H and E staining method. The settings on record: time 7.0 day. Type of data set: functional, organism-based. In a few lines:
as §2

The target of data set [5] is T1, Mitogen-activated protein kinase kinase kinase 5 (Mus musculus) (UniProt O35099).
T1 sequence (whole entry): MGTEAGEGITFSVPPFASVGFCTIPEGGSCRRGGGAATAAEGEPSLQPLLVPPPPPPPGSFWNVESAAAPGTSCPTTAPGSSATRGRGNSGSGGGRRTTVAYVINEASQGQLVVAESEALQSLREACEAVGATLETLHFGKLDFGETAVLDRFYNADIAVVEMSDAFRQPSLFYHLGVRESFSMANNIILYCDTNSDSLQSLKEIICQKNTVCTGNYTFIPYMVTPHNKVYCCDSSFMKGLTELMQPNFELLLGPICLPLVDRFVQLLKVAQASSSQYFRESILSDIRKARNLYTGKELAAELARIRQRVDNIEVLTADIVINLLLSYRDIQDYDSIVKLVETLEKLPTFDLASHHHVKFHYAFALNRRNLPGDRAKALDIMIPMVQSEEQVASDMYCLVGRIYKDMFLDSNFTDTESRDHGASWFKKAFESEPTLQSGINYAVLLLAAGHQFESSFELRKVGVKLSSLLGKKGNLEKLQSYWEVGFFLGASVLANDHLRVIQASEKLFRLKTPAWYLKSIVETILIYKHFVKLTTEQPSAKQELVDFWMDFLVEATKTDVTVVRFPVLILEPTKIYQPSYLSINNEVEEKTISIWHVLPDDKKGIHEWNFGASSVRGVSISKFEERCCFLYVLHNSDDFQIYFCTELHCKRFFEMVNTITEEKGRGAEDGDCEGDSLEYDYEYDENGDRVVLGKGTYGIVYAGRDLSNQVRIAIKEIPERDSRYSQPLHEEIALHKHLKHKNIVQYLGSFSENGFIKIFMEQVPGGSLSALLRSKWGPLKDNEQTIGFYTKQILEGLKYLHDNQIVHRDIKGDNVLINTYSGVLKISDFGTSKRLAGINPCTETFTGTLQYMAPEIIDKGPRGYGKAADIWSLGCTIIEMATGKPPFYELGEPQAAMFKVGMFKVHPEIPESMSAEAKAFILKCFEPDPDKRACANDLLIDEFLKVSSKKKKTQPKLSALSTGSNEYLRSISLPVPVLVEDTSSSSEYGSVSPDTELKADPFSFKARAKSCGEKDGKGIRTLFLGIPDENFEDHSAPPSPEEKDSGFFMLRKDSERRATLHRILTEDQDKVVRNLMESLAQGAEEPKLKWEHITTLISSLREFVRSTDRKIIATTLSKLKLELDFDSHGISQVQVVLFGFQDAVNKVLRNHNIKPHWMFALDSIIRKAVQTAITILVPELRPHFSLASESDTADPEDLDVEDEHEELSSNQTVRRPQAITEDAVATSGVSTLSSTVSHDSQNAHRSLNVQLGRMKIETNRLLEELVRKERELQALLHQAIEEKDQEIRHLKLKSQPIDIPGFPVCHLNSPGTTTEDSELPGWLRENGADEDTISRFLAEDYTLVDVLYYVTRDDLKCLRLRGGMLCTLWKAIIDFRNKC
The data set is described as follows: In vivo inhibition of ASK1 in DSS-induced ulcerative colitis ICR mouse model assessed as downregulation of phosphorylation of ASK1 in colon at 25 mg/kg, po qd measured after 7 days by western blot assay. Type of data set: functional, organism-based. As to conditions: time 7.0 day. In a few lines: (§3)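 Colons from ICR mice given 7 days of DSS plus 25 mg/kg po qd. Tissue homogenised in ice-cold RIPA buffer and protein quantified by BCA. Proteins separated by SDS-PAGE, transferred to PVDF and blocked in 5% BSA. Probed overnight at 4 °C for total and phospho ASK1, MKK3/6, MKK4/7, p38 and JNK, with GAPDH as loading control. Detected with HRP anti-rabbit secondary and ECL. Phosphorylated protein normalised to its unphosphorylated form.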

Data set [6] has as its target T1, Mitogen-activated protein kinase kinase kinase 5 (Mus musculus). The data set is described as follows: In vivo inhibition of ASK1 in DSS-induced ulcerative colitis ICR mouse model assessed as downregulation of phosphorylation of MKK3/6 in colon at 25 mg/kg, po qd measured after 7 days by western blot assay. Type of data set: functional, organism-based. The settings on record: time 7.0 day. In a few lines: as §3
(A western blot detects proteins with antibodies after separation by electrophoresis.)

Data set [7] shares this target. As to the kind of experiment: In vivo inhibition of ASK1 in DSS-induced ulcerative colitis ICR mouse model assessed as downregulation of phosphorylation of MKK4/7 in colon at 25 mg/kg, po qd measured after 7 days by western blot assay. Format: functional, organism-based. The settings on record: time 7.0 day. In a few lines: as §3
The subject of data set [8] is Mus musculus. As to the kind of experiment: Anti-inflammatory activity against DSS-induced ulcerative colitis ICR mouse model assessed as decrease of IL-1 beta level in colon at 25 mg/kg, po qd measured after 7 days by ELISA. The settings on record: time 7.0 day. Type of data set: functional, organism-based. An outline of the steps:
(§4)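 Colon tissue collected from ICR mice after 7 days of 3% DSS drinking water plus 25 mg/kg po qd dosing. Tissue homogenised and centrifuged; IL-1β, IL-6 and TNF-α in the supernatant measured with mouse ELISA kits.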

Data set [9] concerns Mus musculus. The data set is described as follows: Anti-inflammatory activity against DSS-induced ulcerative colitis ICR mouse model assessed as decrease of IL-6 level in colon at 25 mg/kg, po qd measured after 7 days by ELISA. Format: functional, organism-based. The settings on record: time 7.0 day. An outline of the steps:
as §4
A general note: ELISA stands for enzyme-linked immunosorbent assay.

For data set [10], the system named is Mus musculus. As to the kind of experiment: Anti-inflammatory activity against DSS-induced ulcerative colitis ICR mouse model assessed as decrease of TNF-alpha level in colon at 25 mg/kg, po qd measured after 7 days by ELISA. As to conditions: time 7.0 day. Type of data set: functional, organism-based. An outline of the steps:
as §4

Data set [11] has as its system Mus musculus. As to the kind of experiment: Anti-ulcerative colitis activity against DSS-induced ulcerative colitis ICR mouse model assessed as recovery of body weight loss at 25 mg/kg, po qd measured after 7 days. As to conditions: time 7.0 day. Format: functional, organism-based. In a few lines: as §1
In data set [12] the test system is Mus musculus. The data set is described as follows: Anti-ulcerative colitis activity against DSS-induced ulcerative colitis ICR mouse model assessed as disease activity index score at 25 mg/kg, po qd measured after 7 days (reference value: 2.83 units). Format: functional. As to conditions: time 7 day. An outline of the steps:
as §1

In data set [13] the target is T1, Mitogen-activated protein kinase kinase kinase 5 (Mus musculus). As to the kind of experiment: In vivo inhibition of ASK1 in DSS-induced ulcerative colitis ICR mouse model assessed as downregulation of phosphorylation of p38 in colon at 25 mg/kg, po qd measured after 7 days by western blot assay. Type of data set: functional, organism-based. As to conditions: time 7.0 day. In a few lines:
as §3

Data set [14] shares this target. The data set is described as follows: In vivo inhibition of ASK1 in DSS-induced ulcerative colitis ICR mouse model assessed as downregulation of phosphorylation of JNK in colon at 25 mg/kg, po qd measured after 7 days by western blot assay. Type of data set: functional, organism-based. The settings on record: time 7.0 day. An outline of the steps: as §3
Data set [15] is described as follows: Oral bioavailability in Sprague-Dawley rat at 5 mg/kg measured for 24 hrs by LC-MS/MS analysis. The settings on record: in vivo. Format: ADME, organism-based.

For the compound `Cc1cc(F)c(C(=O)Nc2cccc(-c3nncn3C(C)C)n2)cc1-n1cnc(C2CC2)c1` [SELONSERTIB], the Vd in data set [1] was found to be 0.55 L/kg. Also, in the data set on Mus musculus [2], the Activity was determined as 23.4%. For the same compound, the outcome in the data set with Mus musculus [3], with Mus musculus [4], with Mus musculus [8], in the data set on Mus musculus [9] and with Mus musculus [10] was Active. Besides, the inhibition result in [5], in data set [6], in data set [7], in data set [13] and in [14] was “Active” throughout. Also, the outcome with Mus musculus [11] was inactive. Also, in the data set on Mus musculus [12], the DAI score decrease came to 0.83. The compound further returned a bioavailability in data set [15] of 75%.

One may read the bioavailability as dose-corrected exposure relative to a reference, in per cent. Read a high bioavailability as good availability.
